Results published in ChEMBL document CHEMBL1144209, “CYP19 (aromatase): exploring the scaffold flexibility for novel selective inhibitors” (Bioorg Med Chem, 2008).

Key:
Aromatase [1] = target: T1, Aromatase (Homo sapiens, UniProt P11511); assay: Inhibition of human aromatase
T1 sequence (P11511 whole entry): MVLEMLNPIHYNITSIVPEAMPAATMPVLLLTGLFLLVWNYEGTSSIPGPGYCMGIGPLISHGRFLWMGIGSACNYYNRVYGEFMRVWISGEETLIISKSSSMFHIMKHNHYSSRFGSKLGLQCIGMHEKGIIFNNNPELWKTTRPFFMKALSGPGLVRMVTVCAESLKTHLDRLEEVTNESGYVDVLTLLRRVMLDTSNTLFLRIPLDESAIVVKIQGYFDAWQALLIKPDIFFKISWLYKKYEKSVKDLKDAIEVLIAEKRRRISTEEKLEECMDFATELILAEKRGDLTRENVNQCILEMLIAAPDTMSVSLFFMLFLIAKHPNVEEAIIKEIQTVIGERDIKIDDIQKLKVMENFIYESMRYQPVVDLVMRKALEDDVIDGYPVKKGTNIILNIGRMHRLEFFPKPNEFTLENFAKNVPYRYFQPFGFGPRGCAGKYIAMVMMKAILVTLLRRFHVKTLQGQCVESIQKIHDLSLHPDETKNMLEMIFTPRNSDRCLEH

[2] = target: T2, CYP17 (steroid 17-alpha-hydroxylase/17,20 lyase) (Homo sapiens, UniProt P05093); assay: (§1) Inhibition of human CYP17 expressed in Escherichia coli coexpressing NADPH reductase at 2 uM
T2 sequence (P05093 whole entry): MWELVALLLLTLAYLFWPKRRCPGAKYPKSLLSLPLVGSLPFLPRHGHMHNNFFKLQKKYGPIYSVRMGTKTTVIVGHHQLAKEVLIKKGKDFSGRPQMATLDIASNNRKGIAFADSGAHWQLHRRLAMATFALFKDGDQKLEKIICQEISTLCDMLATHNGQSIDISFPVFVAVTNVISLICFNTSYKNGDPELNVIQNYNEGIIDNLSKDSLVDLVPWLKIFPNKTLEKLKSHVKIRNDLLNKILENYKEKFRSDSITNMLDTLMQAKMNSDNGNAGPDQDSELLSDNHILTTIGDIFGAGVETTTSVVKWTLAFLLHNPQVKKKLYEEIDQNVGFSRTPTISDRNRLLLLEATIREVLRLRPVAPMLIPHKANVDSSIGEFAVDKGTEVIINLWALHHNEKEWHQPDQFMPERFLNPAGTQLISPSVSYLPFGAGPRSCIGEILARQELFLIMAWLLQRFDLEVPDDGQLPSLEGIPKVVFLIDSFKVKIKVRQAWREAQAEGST
In short: (§2)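 Enzyme: 50,000g sediment from homogenized, fractionally centrifuged E. coli coexpressing human CYP17 and NADPH-P450 reductase. Substrate: progesterone, 25 µM. Values are means of at least three experiments, with deviations within 5%.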

[3] = target: T3, Steroid 17-alpha-hydroxylase/17,20 lyase (Homo sapiens, UniProt P05093); assay: as §1; conditions: 2 µM; in short: as §2
T3 sequence (P05093 whole entry): T2 sequence (P05093 whole entry)

Aromatase [4] = target: T1, Aromatase; assay: Inhibition of human aromatase at 36 uM
In short: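 Aromatase source: microsomal fraction of fresh human term placenta. Substrate: [1β,2β-³H]testosterone, 500 nM. Read-out: tritiated water released on aromatization (³H₂O method). Values are means of at least three experiments, with deviations within 5%.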

SMILES | IC50 (Aromatase [1]) | inhibition at 2 µM [2] | Activity [3] | inhibition at 36 µM (Aromatase [4])
C(=C\c1ccccc1)/CCN(Cc1cccc2ccccc12)n1cncn1 | 13 µM | 15.5% | – | –
Clc1ccc(CN(Cc2ccc(-c3ccccc3)cc2)n2ccnc2)cc1 | 1.18 µM | 13.6% | – | –
CC(C)(C)c1ccc(CC(Cc2ccc(-c3ccccc3)cc2)n2ccnc2)cc1 (stereo not drawn) | 1 µM | – | Not Active | –
Fc1ccc(CN(Cc2ccc(-c3ccccc3)cc2)n2ccnc2)cc1 | 0.19 µM | 13.9% | – | –
COc1ccccc1CN(Cc1ccc(-c2ccccc2)cc1)n1ccnc1 | 1.51 µM | 42.9% | – | –
COc1ccc(CN(Cc2ccc(-c3ccccc3)cc2)n2ccnc2)cc1 | 1.53 µM | 21.7% | – | –
c1ccc(CC(Cc2ccc(-c3ccccc3)cc2)n2ccnc2)cc1 (stereo not drawn) | 0.95 µM | 17.1% | – | –
CC(C)(C)c1ccc(CN(Cc2cccc3ccccc23)n2cnnc2)cc1 | – | 22.4% | – | –
Clc1ccc(CN(CC/C=C/c2ccccc2)n2cnnc2)c(Cl)c1 | – | – | Not Active | 10.6%
CC(C)(C)c1ccc(CN(CC/C=C/c2ccccc2)n2cnnc2)cc1 | – | 19.9% | – | 38.3%
Fc1ccc(CN(Cc2ccc(-c3ccccc3)cc2)n2ccnc2)c(F)c1 | 0.35 µM | – | Not Active | –
CC(C)(C)c1ccc(CN(Cc2ccc(Cl)cc2Cl)n2ccnc2)cc1 | 1.52 µM | 43.3% | – | –
CC(C)(C)c1ccc(CN(Cc2ccc(Cl)cc2Cl)n2cncn2)cc1 | – | 3.33% | – | 36%
Clc1ccc(CN(Cc2cccc3ccsc23)n2ccnc2)c(Cl)c1 | 2.49 µM | 4.07% | – | –
CC(C)(C)c1ccc(CN(Cc2ccc(-c3ccccc3)cc2)n2ccnc2)cc1 | 2.16 µM | – | Not Active | –
Clc1ccc(CN(Cc2ccc(Cl)s2)n2ccnc2)c(Cl)c1 | 0.32 µM | 56.2% | – | –
CC(C)(C)c1ccc(CN(Cc2cccs2)n2cncn2)cc1 | 9.23 µM | – | Not Active | –
Clc1ccc(CC(Cc2ccccc2)n2ccnc2)s1 (stereo not drawn) | 0.87 µM | 7.97% | – | –
Clc1ccccc1CN(Cc1ccc(-c2ccccc2)cc1)n1ccnc1 | 0.3 µM | 29.4% | – | –
COc1ccccc1CC(Cc1ccc(-c2ccccc2)cc1)n1ccnc1 (stereo not drawn) | 0.51 µM | 30.2% | – | –
CC(C)(C)c1ccc(CN(Cc2cccc3ccccc23)n2cncn2)cc1 | – | 3.13% | – | 14.6%
Cc1ccc(CC(Cc2ccc(-c3ccccc3)cc2)n2ccnc2)cc1 (stereo not drawn) | 1.32 µM | 32.8% | – | –
Clc1ccc(CN(Cc2cccc3ccccc23)n2cnnc2)c(Cl)c1 | – | 4.43% | – | 8.8%
CC(C)(C)c1ccc(CN(Cc2cccs2)n2cnnc2)cc1 | – | – | Not Active | 30.7%
Fc1ccc(CC(Cc2ccc(-c3ccccc3)cc2)n2ccnc2)cc1 (stereo not drawn) | 0.11 µM | 15.8% | – | –
CC(C)(C)c1ccc(CN(Cc2cccs2)n2ccnc2)cc1 | 0.58 µM | 10.7% | – | –
Clc1ccc(CN(Cc2ccc(-c3ccccc3)cc2)n2cncn2)c(Cl)c1 | – | 9.2% | – | 27.6%
